Results on eight compounds are retold here after ChEMBL document CHEMBL1126625, “7-Azetidinylquinolones as antibacterial agents. Synthesis and structure-activity relationships” (J Med Chem, 1993).

Converted amounts (≈) assume the structure as drawn.

The subject of data set [1] is Bacillus cereus. Description: Minimum inhibitory concentration (MIC) preventing growth of Bacillus cereus. The class given is functional.
For data set [2], the system named is Bacillus subtilis. As to the kind of experiment: Minimum inhibitory concentration (MIC) preventing growth of Bacillus subtilis. Type of data set: functional.
The test system of data set [3] is Escherichia coli. As to the kind of experiment: Minimum inhibitory concentration (MIC)preventing growth of Escherichia coli. The class given is functional.
In data set [4] the test system is Escherichia coli. As to the kind of experiment: Efficacy on systemic infections after oral administration in mice was determined against Escherichia coli HM-42. The class given is functional. Put shortly:
(§1)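 Mouse protection test using 4 groups of 10 mice. Mice were infected intraperitoneally with a bacterial suspension slightly above LD100. A single oral dose was given immediately after infection, with four doses, one per group, chosen from in vitro activity. Survival was scored after one week, and ED50 (total mg/kg protecting 50% of mice) was interpolated from group survival rates.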

For data set [5], the system named is Klebsiella pneumoniae. Description: Minimum inhibitory concentration (MIC)preventing growth of Klebsiella pneumoniae. The class given is functional.
Data set [6] deals with Morganella morganii. Description: Minimum inhibitory concentration (MIC) preventing growth of Morganella morganii. Type of data set: functional.
Data set [7] has as its system Pseudomonas aeruginosa. Description: Efficacy on systemic infections after oral administration in mice was determined against Pseudomonas aeruginosa HS-116. Type of data set: functional. Put shortly:
as §1

The subject of data set [8] is Proteus vulgaris. As to the kind of experiment: Minimum inhibitory concentration (MIC) preventing growth of Proteus vulgaris. Type of data set: functional.
In data set [9] the test system is Staphylococcus epidermidis. As to the kind of experiment: Minimum inhibitory concentration (MIC) preventing growth of Staphylococcus epidermidis. The class given is functional.
Data set [10] deals with Staphylococcus aureus. As to the kind of experiment: Minimum inhibitory concentration (MIC) preventing growth of […]. Type of data set: functional.
Data set [11] deals with Staphylococcus aureus. As to the kind of experiment: Efficacy on systemic infections after oral administration in mice was determined against […] HS-93. The class given is functional. Put shortly: as §1
Data set [12] concerns Enterococcus faecalis. As to the kind of experiment: Minimum inhibitory concentration (MIC) preventing growth of Streptococcus faecalis ATCC 10541. The class given is functional.
Data set [13] relates to Enterobacter cloacae. Description: Minimum inhibitory concentration (MIC)preventing growth of Enterobacter cloacae. Type of data set: functional.
Data set [14] relates to Pseudomonas aeruginosa. Description: Minimum inhibitory concentration (MIC)preventing growth of Pseudomonas aeruginosa. Type of data set: functional.
The subject of data set [15] is Mus musculus. As to the kind of experiment: Blood level after oral administration in mice (50 mg/kg) was determined (area under the concentration-time curve recorded at 0.5, 1, 2, and 4 hour after dosing). The class given is ADME, organism-based. Details: dose 50 mg/kg, time < 4 hr, route oral. To be noted: in vivo. Put shortly:
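Single oral dose of 50 mg/kg to mice. Blood taken from groups of six mice at 0.5, 1, 2 and 4 h after dosing. Serum levels measured by disk agar diffusion bioassay with Bacillus subtilis ATCC 6633 on Seed Agar, plates incubated 18 h at 37 °C, giving total activity in serum. AUC 0-4 h expressed as μg/mL […].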

For the compound `CN(C)C1(C)CN(c2cc3c(cc2F)c(=O)c(C(=O)O)cn3C2CC2)C1`, the MIC in data set [1] came out at 0.25 µg/mL (≈ 0.696 µM); in data set [2] it was 0.06 µg/mL (≈ 0.167 µM); in data set [3], 0.25 µg/mL (≈ 0.696 µM); in data set [5] it was 0.25 µg/mL (≈ 0.696 µM); in data set [6], 0.25 µg/mL (≈ 0.696 µM); in [8] it was 0.5 µg/mL (≈ 1.39 µM). Besides, the MIC came out at 0.25 µg/mL (≈ 0.696 µM) in data set [9]; 0.25 µg/mL (≈ 0.696 µM) in [10]; 2 µg/mL (≈ 5.56 µM) in [12]; 0.25 µg/mL (≈ 0.696 µM) in data set [13]; 4 µg/mL (≈ 11.1 µM) in [14]. The ED50 came to 2.7 mg/kg in [4], 296 mg/kg in data set [7] and 16.1 mg/kg in [11].

Turning to `CCn1cc(C(=O)O)c(=O)c2c(N)c(F)c(N3CC(C)(N)C3)c(F)c21`, the MIC was determined as 1 µg/mL (≈ 2.84 µM) in data set [1]; 0.12 µg/mL (≈ 0.341 µM) in [2]; 0.25 µg/mL (≈ 0.71 µM) in data set [3]; 0.25 µg/mL (≈ 0.71 µM) in data set [5]; 0.25 µg/mL (≈ 0.71 µM) in data set [6]; 0.5 µg/mL (≈ 1.42 µM) in data set [8]. The MIC in [9] came out at 0.5 µg/mL (≈ 1.42 µM); in data set [10], 0.5 µg/mL (≈ 1.42 µM); in data set [12] it was 1 µg/mL (≈ 2.84 µM); in data set [13], 0.25 µg/mL (≈ 0.71 µM); in data set [14] it was 2 µg/mL (≈ 5.68 µM).

As for `CC1(N)CN(c2c(F)c(N)c3c(=O)c(C(=O)O)cn(C4CC4)c3c2F)C1`, the MIC in data set [1] turned out to be 0.06 µg/mL (≈ 0.165 µM); in [2] it was 0.015 µg/mL (≈ 0.0412 µM); in [3] it was 0.015 µg/mL (≈ 0.0412 µM); in data set [5], 0.015 µg/mL (≈ 0.0412 µM); in [6] it was 0.015 µg/mL (≈ 0.0412 µM); in [8], 0.12 µg/mL (≈ 0.329 µM). Also, the MIC turned out to be 0.06 µg/mL (≈ 0.165 µM) in [9]; 0.06 µg/mL (≈ 0.165 µM) in data set [10]; 0.25 µg/mL (≈ 0.686 µM) in [12]; 0.015 µg/mL (≈ 0.0412 µM) in [13]; 0.5 µg/mL (≈ 1.37 µM) in [14]. Moreover, the ED50 in data set [4] was 3.3 mg/kg; in data set [7] it was 71 mg/kg; in [11], 7.2 mg/kg.

As for `CC1(N)CN(c2c(F)cc3c(=O)c(C(=O)O)cn(-c4ccc(F)cc4)c3c2Cl)C1`, the minimal inhibitory concentration (MIC) was 0.06 µg/mL (≈ 0.143 µM) in [1]; 0.015 µg/mL (≈ 0.0357 µM) in [2]; 0.03 µg/mL (≈ 0.0715 µM) in data set [3]; 0.03 µg/mL (≈ 0.0715 µM) in data set [5]; 0.12 µg/mL (≈ 0.286 µM) in data set [6]; 0.12 µg/mL (≈ 0.286 µM) in [8]. Also, the MIC in data set [9] is 0.06 µg/mL (≈ 0.143 µM); in data set [10], 0.06 µg/mL (≈ 0.143 µM); in data set [12], 0.25 µg/mL (≈ 0.596 µM); in [13] it was 0.06 µg/mL (≈ 0.143 µM); in [14], 0.5 µg/mL (≈ 1.19 µM). The values for the ED50 in data set [4], in data set [7] and in data set [11] were 0.4 mg/kg, 54.9 mg/kg and 1.1 mg/kg, respectively.

As to `CC1(O)CN(c2cc3c(cc2F)c(=O)c(C(=O)O)cn3C2CC2)C1`, the MIC in [1] stood at 0.12 µg/mL (≈ 0.361 µM); in data set [2], 0.06 µg/mL (≈ 0.181 µM); in data set [3], 0.25 µg/mL (≈ 0.752 µM); in [5] it was 0.06 µg/mL (≈ 0.181 µM); in data set [6] it was 0.25 µg/mL (≈ 0.752 µM); in data set [8], 0.12 µg/mL (≈ 0.361 µM). Besides, the MIC was determined as 0.12 µg/mL (≈ 0.361 µM) in [9]; 0.12 µg/mL (≈ 0.361 µM) in data set [10]; 1 µg/mL (≈ 3.01 µM) in [12]; 0.12 µg/mL (≈ 0.361 µM) in data set [13]; 2 µg/mL (≈ 6.02 µM) in data set [14].

Turning to `O=C(O)c1cn(C2CC2)c2c(F)c(N3CC(O)C3)c(F)cc2c1=O`, the MIC was determined as 0.03 µg/mL (≈ 0.0892 µM) in data set [1]; 0.007 µg/mL (≈ 0.0208 µM) in data set [2]; 0.06 µg/mL (≈ 0.178 µM) in data set [3]; 0.007 µg/mL (≈ 0.0208 µM) in data set [5]; 0.06 µg/mL (≈ 0.178 µM) in data set [6]; 0.06 µg/mL (≈ 0.178 µM) in [8]. For the same compound, the MIC in data set [9] was found to be 0.12 µg/mL (≈ 0.357 µM); in data set [10] it was 0.06 µg/mL (≈ 0.178 µM); in data set [12], 0.5 µg/mL (≈ 1.49 µM); in data set [13], 0.06 µg/mL (≈ 0.178 µM); in data set [14], 2 µg/mL (≈ 5.95 µM). In addition, the values for the median effective dose (ED50) in data set [4], in data set [7] and in [11] were 11.3 mg/kg, 61.3 mg/kg and 29.7 mg/kg, respectively.

As to `CC1(N)CN(c2c(F)cc3c(=O)c(C(=O)O)cn(-c4ccc(F)cc4)c3c2F)C1`, the MIC worked out at 0.12 µg/mL (≈ 0.298 µM) in data set [1]; 0.12 µg/mL (≈ 0.298 µM) in data set [2]; 0.25 µg/mL (≈ 0.62 µM) in data set [3]; 0.015 µg/mL (≈ 0.0372 µM) in data set [5]; 0.25 µg/mL (≈ 0.62 µM) in data set [6]; 1 µg/mL (≈ 2.48 µM) in data set [8]. Also, the minimal inhibitory concentration (MIC) worked out at 0.12 µg/mL (≈ 0.298 µM) in data set [9]; 0.12 µg/mL (≈ 0.298 µM) in data set [10]; 2 µg/mL (≈ 4.96 µM) in data set [12]; 0.25 µg/mL (≈ 0.62 µM) in data set [13]; 2 µg/mL (≈ 4.96 µM) in [14]. For the same compound, the 50% effective dose (ED50) in data set [4] worked out at 3.2 mg/kg; in [7], 159 mg/kg; in data set [11] it was 10.9 mg/kg.

As for `CCNCC1CN(c2cc3c(cc2F)c(=O)c(C(=O)O)cn3C2CC2)C1`, the AUC in data set [15] is 0 ng·h/mL. The MIC is 0.5 µg/mL (≈ 1.39 µM) in data set [1]; 0.06 µg/mL (≈ 0.167 µM) in [2]; 0.25 µg/mL (≈ 0.696 µM) in data set [3]; 0.06 µg/mL (≈ 0.167 µM) in [5]; 0.5 µg/mL (≈ 1.39 µM) in [6]; 1 µg/mL (≈ 2.78 µM) in data set [8]. The MIC worked out at 1 µg/mL (≈ 2.78 µM) in data set [9]; 0.5 µg/mL (≈ 1.39 µM) in data set [10]; 4 µg/mL (≈ 11.1 µM) in [12]; 0.12 µg/mL (≈ 0.334 µM) in data set [13]; 4 µg/mL (≈ 11.1 µM) in data set [14].

As a reminder, the MIC is the lowest concentration found to suppress growth. A low value points to greater potency. For orientation: ED50 means the dose that gives a 50% effect, or the effect in half of the subjects. A word on the AUC: it is concentration integrated over time.
